Drawing on ChEMBL document CHEMBL1157912, “Impact of nature and length of linker incorporated in agonists on toll-like receptor 9-mediated immune responses” (J Med Chem, 2010), this text covers Activity for 2 compounds.

Assay [1] has as its target T1, Toll-like receptor 9 (Mus musculus) (UniProt Q9EQU3).
T1 sequence (whole entry): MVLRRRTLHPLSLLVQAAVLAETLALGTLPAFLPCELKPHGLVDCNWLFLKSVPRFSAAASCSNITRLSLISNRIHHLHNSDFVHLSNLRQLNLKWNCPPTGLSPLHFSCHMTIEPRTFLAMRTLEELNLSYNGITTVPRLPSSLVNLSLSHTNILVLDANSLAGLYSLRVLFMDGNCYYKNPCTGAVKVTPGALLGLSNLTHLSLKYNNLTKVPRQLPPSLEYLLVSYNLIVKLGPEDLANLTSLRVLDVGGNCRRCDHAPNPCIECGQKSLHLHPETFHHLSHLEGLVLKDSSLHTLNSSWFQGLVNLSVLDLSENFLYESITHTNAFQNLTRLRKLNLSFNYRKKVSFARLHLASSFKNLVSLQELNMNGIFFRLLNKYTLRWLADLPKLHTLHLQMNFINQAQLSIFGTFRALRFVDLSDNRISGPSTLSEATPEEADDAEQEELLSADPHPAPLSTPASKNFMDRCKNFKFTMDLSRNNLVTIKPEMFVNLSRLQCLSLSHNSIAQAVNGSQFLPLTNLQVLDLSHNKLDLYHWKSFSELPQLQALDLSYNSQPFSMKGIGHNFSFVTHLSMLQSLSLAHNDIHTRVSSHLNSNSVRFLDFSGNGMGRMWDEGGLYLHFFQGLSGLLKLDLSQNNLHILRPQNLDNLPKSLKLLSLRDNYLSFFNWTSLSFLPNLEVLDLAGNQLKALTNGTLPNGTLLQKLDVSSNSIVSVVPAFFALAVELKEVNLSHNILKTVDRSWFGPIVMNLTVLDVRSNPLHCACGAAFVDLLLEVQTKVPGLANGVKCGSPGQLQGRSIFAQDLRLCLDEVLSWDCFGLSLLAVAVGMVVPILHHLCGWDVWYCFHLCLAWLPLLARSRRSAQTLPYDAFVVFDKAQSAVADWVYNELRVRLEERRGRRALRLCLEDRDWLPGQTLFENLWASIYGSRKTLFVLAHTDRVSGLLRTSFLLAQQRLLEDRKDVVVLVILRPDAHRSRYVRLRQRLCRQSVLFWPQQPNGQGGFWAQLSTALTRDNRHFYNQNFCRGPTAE
Description: Induction of TLR9-mediated IL6 production in C57BL/6 mouse spleen cells after 24 hrs by ELISA. The class given is cell-based. The procedure, abridged:
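C57BL/6 mouse spleen cells were cultured with agonists at 0.1, 0.3, 1, 3 and 10 μg/mL for 24 h. Secreted IL-12 and IL-6 in the supernatants were measured by ELISA. Values are averages of triplicate wells from one representative of at least two independent experiments.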
For orientation: ELISA stands for enzyme-linked immunosorbent assay.

Assay [2] has as its target T2, Toll-like receptor 9 (Homo sapiens) (UniProt Q9NR96).
T2 sequence (whole entry): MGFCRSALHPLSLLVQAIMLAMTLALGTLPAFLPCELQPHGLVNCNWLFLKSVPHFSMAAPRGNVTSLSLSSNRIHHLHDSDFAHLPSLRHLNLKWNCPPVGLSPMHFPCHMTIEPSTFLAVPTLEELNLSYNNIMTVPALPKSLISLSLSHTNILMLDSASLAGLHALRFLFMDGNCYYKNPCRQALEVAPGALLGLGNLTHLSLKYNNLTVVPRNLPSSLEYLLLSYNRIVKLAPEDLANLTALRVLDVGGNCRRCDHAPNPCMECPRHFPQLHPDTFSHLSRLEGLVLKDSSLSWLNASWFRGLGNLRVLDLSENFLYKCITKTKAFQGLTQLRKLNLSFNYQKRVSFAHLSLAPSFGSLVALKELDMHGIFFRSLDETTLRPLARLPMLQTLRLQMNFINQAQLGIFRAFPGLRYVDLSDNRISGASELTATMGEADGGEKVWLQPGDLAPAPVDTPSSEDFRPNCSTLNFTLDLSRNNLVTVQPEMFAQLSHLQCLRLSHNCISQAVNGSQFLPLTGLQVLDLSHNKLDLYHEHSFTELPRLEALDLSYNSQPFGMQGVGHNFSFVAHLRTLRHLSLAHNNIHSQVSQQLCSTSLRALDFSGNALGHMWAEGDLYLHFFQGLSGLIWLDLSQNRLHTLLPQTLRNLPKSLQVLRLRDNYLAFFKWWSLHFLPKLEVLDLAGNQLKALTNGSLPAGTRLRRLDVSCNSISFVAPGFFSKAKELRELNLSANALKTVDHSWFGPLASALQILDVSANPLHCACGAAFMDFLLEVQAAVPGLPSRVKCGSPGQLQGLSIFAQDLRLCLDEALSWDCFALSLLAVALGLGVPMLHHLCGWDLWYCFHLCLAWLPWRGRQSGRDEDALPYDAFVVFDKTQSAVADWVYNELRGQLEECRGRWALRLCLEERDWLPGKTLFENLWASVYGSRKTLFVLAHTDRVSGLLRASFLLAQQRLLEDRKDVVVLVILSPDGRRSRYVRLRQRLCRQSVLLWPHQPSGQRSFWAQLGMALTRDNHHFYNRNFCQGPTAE
In words: Induction of TLR9-mediated immune stimulation in human PBMC assessed as IL6 production at 10 ug/ml after 24 hrs by luminex multiplex assay (RVb = 0.01 ng/ml).

Assay [3] addresses T2, Toll-like receptor 9 (Homo sapiens). In words: Induction of TLR9-mediated immune stimulation in human PBMC assessed as IL12 production at 2 ug/ml after 24 hrs by luminex multiplex assay (RVb = 0.00 ng/ml).
For assay [4] the target is unchanged. In words: Induction of TLR9-mediated immune stimulation in human PBMC assessed as IL12 production at 10 ug/ml after 24 hrs by luminex multiplex assay (RVb = 0.00 ng/ml).
For assay [5] the target is unchanged. Description: Induction of TLR9-mediated immune stimulation in human PBMC assessed as MIP1alpha production at 2 ug/ml after 24 hrs by luminex multiplex assay (RVb = 0.01 ng/ml).
For assay [6] the target is unchanged. Description: Induction of TLR9-mediated immune stimulation in human PBMC assessed as MIP1alpha production at 10 ug/ml after 24 hrs by luminex multiplex assay (RVb = 0.01 ng/ml).
Assay [7] shares this target. Description: Induction of TLR9-mediated immune stimulation in human PBMC assessed as IP10 production at 2 ug/ml after 24 hrs by luminex multiplex assay (RVb = 0.00 ng/ml).
Assay [8] shares this target. In words: Induction of TLR9-mediated immune stimulation in human PBMC assessed as IP10 production at 10 ug/ml after 24 hrs by luminex multiplex assay (RVb = 0.00 ng/ml).
For assay [9] the target is unchanged. Description: Induction of TLR9-mediated immune stimulation in human PBMC assessed as RANTES production at 10 ug/ml after 24 hrs by luminex multiplex assay (RVb = 0.05 +/- 0.04 ng/ml).
In assay [10] the test system is Mus musculus. In words: Immunostimulatory activity in C57BL/6 mouse assessed as increase in serum IL12 level at 1 mg/kg, sc after 2 hrs by ELISA. The class given is functional, organism-based. Further details: dose 1 mg/kg. A digest of the protocol:
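Female C57BL/6 mice (n=3) received a single subcutaneous agonist dose of 1 mg/kg. Blood was taken by retro-orbital bleeding 2 h later, and serum IL-12 was measured by sandwich ELISA. Values are the mean of three mice ± SD.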

The source made the active and inactive calls. The calls are words filed in the database; no cut-off is given here.

For the compound `Cc1cn([C@H]2C[C@H](OCC(O)COP(=O)(S)O[C@H]3C[C@H](n4cc(C)c(=O)[nH]c4=O)O[C@@H]3COP(=O)(S)O[C@H]3[C@@H](O)[C@H](n4ccc(N)nc4=O)O[C@@H]3COP(=O)(S)O[C@H]3[C@@H](O)[C@H](n4cnc5c(N)ncnc54)O[C@@H]3COP(=O)(S)O[C@H]3[C@@H](O)[C@H](n4cnc5c(N)ncnc54)O[C@@H]3COP(=O)(S)O[C@H]3[C@@H](O)[C@H](n4ccc(N)nc4=O)O[C@@H]3COP(=O)(S)O[C@H]3[C@@H](O)[C@H](n4ccc(N)nc4=O)O[C@@H]3COP(=O)(S)O[C@H]3[C@@H](O)[C@H](n4cnc5c(N)ncnc54)O[C@@H]3COP(=O)(S)O[C@H]3[C@@H](O)[C@H](n4ccc(N)nc4=O)O[C@@H]3COP(=O)(S)O[C@H]3[C@@H](O)[C@H](n4cnc5c(N)ncnc54)O[C@@H]3COP(=O)(S)O[C@H]3[C@@H](O)[C@H](n4ccc(N)nc4=O)O[C@@H]3COP(=O)(S)O[C@H]3[C@@H](O)[C@H](n4cnc5c(N)ncnc54)O[C@@H]3CO)[C@@H](COP(=O)(S)O[C@H]3[C@@H](O)[C@H](n4ccc(N)nc4=O)O[C@@H]3COP(=O)(S)O[C@H]3[C@@H](O)[C@H](n4cnc5c(N)ncnc54)O[C@@H]3COP(=O)(S)O[C@H]3[C@@H](O)[C@H](n4cnc5c(N)ncnc54)O[C@@H]3COP(=O)(S)O[C@H]3[C@@H](O)[C@H](n4ccc(N)nc4=O)O[C@@H]3COP(=O)(S)O[C@H]3[C@@H](O)[C@H](n4ccc(N)nc4=O)O[C@@H]3COP(=O)(S)O[C@H]3[C@@H](O)[C@H](n4cnc5c(N)ncnc54)O[C@@H]3COP(=O)(S)O[C@H]3[C@@H](O)[C@H](n4ccc(N)nc4=O)O[C@@H]3COP(=O)(S)O[C@H]3[C@@H](O)[C@H](n4cnc5c(N)ncnc54)O[C@@H]3COP(=O)(S)O[C@H]3[C@@H](O)[C@H](n4ccc(N)nc4=O)O[C@@H]3COP(=O)(S)O[C@H]3[C@@H](O)[C@H](n4cnc5c(N)ncnc54)O[C@@H]3CO)O2)c(=O)[nH]c1=O` (stereo not given in full), the Activity result is “Dose-dependent effect” in [1]; 0.03 ng/mL in assay [2]; 0.03 ng/mL in [3]; 0.05 ng/mL in [4]; 0.04 ng/mL in assay [5]; 0.07 ng/mL in assay [6]. Besides, the Activity came out at 0.01 ng/mL in assay [7], 0.02 ng/mL in [8] and 0.52 ng/mL in assay [9]. The result in [10] was Active.
As for `Cc1cn([C@H]2C[C@H](O[C@H]3C[C@@H](O)C[C@@H](OP(=O)(S)O[C@H]4C[C@H](n5cc(C)c(=O)[nH]c5=O)O[C@@H]4COP(=O)(S)O[C@H]4[C@@H](O)[C@H](n5ccc(N)nc5=O)O[C@@H]4COP(=O)(S)O[C@H]4C[C@H](n5cc(C)c(=O)[nH]c5=O)O[C@@H]4COP(=O)(S)O[C@H]4C[C@H](n5cc(C)c(=O)[nH]c5=O)O[C@@H]4COP(=O)(S)O[C@H]4C[C@H](n5ccc6c(=O)[nH]c(N)nc65)O[C@@H]4COP(=O)(S)O[C@H]4[C@@H](O)[C@H](n5ccc(N)nc5=O)O[C@@H]4COP(=O)(S)O[C@H]4C[C@H](n5cc(C)c(=O)[nH]c5=O)O[C@@H]4COP(=O)(S)O[C@H]4[C@@H](O)[C@H](n5cnc6c(=O)[nH]c(N)nc65)O[C@@H]4COP(=O)(S)O[C@H]4C[C@H](n5cc(C)c(=O)[nH]c5=O)O[C@@H]4COP(=O)(S)O[C@H]4[C@@H](O)[C@H](n5ccc(N)nc5=O)O[C@@H]4COP(=O)(S)O[C@H]4C[C@H](n5cc(C)c(=O)[nH]c5=O)O[C@@H]4CO)C3)[C@@H](COP(=O)(S)O[C@H]3[C@@H](O)[C@H](n4ccc(N)nc4=O)O[C@@H]3COP(=O)(S)O[C@H]3C[C@H](n4cc(C)c(=O)[nH]c4=O)O[C@@H]3COP(=O)(S)O[C@H]3C[C@H](n4cc(C)c(=O)[nH]c4=O)O[C@@H]3COP(=O)(S)O[C@H]3C[C@H](n4ccc5c(=O)[nH]c(N)nc54)O[C@@H]3COP(=O)(S)O[C@H]3[C@@H](O)[C@H](n4ccc(N)nc4=O)O[C@@H]3COP(=O)(S)O[C@H]3C[C@H](n4cc(C)c(=O)[nH]c4=O)O[C@@H]3COP(=O)(S)O[C@H]3[C@@H](O)[C@H](n4cnc5c(=O)[nH]c(N)nc54)O[C@@H]3COP(=O)(S)O[C@H]3C[C@H](n4cc(C)c(=O)[nH]c4=O)O[C@@H]3COP(=O)(S)O[C@H]3[C@@H](O)[C@H](n4ccc(N)nc4=O)O[C@@H]3COP(=O)(S)O[C@H]3C[C@H](n4cc(C)c(=O)[nH]c4=O)O[C@@H]3CO)O2)c(=O)[nH]c1=O` (stereo not given in full), the Activity entry in assay [1] is “Dose-dependent effect”; in assay [2], 0.67 ng/mL; in [3] it was 0.13 ng/mL; in [4] it was 0.2 ng/mL; in [5] it was 0.05 ng/mL; in assay [6], 0.67 ng/mL. Also, the Activity worked out at 0.03 ng/mL in assay [7], 0.03 ng/mL in assay [8] and 2.13 ng/mL in assay [9]. In addition, the outcome in assay [10] was Active.
